≈ marks a conversion by molar mass, not a printed value.
What was measured:
Type in all cases: functional
[1] = tested on: Klebsiella pneumoniae; assay: Antimicrobial activity against Klebsiella pneumoniae KP55 after 18 hrs by rapid INT colorimetric assay in presence of efflux pump inhibitor phenylalanine arginine; conditions: KP55, 18 h
[2] = tested on: Klebsiella aerogenes; assay: Antimicrobial activity against Enterobacter aerogenes EA294 after 18 hrs by rapid INT colorimetric assay in presence of efflux pump inhibitor phenylalanine arginine; conditions: EA294, 18 h
[3] = tested on: Escherichia coli; assay: Antimicrobial activity against Escherichia coli ATCC 10536 after 18 hrs by rapid INT colorimetric assay; conditions: ATCC 10536, 18 h
Outline: (§1)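 Strains precultured overnight on Mueller-Hinton agar. Sample dissolved in DMSO-MHB, twofold serial dilutions in MHB, inoculum 1.5 × 10^6 CFU/ml; final DMSO below 2.5%. Incubated 37°C 18 h, then 0.2 mg/ml INT added, 30 min at 37°C. MIC = lowest concentration preventing yellow-to-pink change (complete growth inhibition). DMSO-only wells as negative control.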

[4] = tested on: Klebsiella pneumoniae; assay: Antimicrobial activity against Klebsiella pneumoniae KP63 after 18 hrs by rapid INT colorimetric assay; conditions: KP63, 18 h; outline: as §1
[5] = tested on: Escherichia coli; assay: Antimicrobial activity against Escherichia coli AG100 after 18 hrs by rapid INT colorimetric assay; conditions: AG100, 18 h
Outline: (§2)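 Strains precultured overnight on Mueller-Hinton agar. Samples dissolved in DMSO-MHB, serially diluted twofold in MHB, inoculum 1.5 × 10^6 CFU/ml in MHB added; 37°C, 18 h; final DMSO <2.5%. 0.2 mg/ml INT then added, 30 min at 37°C. MIC = lowest concentration preventing yellow-to-pink reduction, i.e. complete growth inhibition.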

[6] = tested on: Klebsiella aerogenes; assay: Antimicrobial activity against Enterobacter aerogenes EA27 after 18 hrs by rapid INT colorimetric assay in presence of efflux pump inhibitor phenylalanine arginine; conditions: EA27, 18 h
[7] = tested on: Klebsiella aerogenes; assay: Antimicrobial activity against Enterobacter aerogenes EA5 after 18 hrs by rapid INT colorimetric assay; conditions: EA5, 18 h; outline: as §1
[8] = tested on: Klebsiella aerogenes; assay: Antimicrobial activity against Enterobacter aerogenes EA-CM64 after 18 hrs by rapid INT colorimetric assay in presence of efflux pump inhibitor phenylalanine arginine; conditions: EA-CM64, 18 h
[9] = tested on: Klebsiella aerogenes; assay: Antimicrobial activity against Enterobacter aerogenes ATCC 13048 after 18 hrs by rapid INT colorimetric assay in presence of efflux pump inhibitor phenylalanine arginine; conditions: ATCC 13048, 18 h
[10] = tested on: Pseudomonas aeruginosa; assay: Antimicrobial activity against Pseudomonas aeruginosa PAO1 after 18 hrs by rapid INT colorimetric assay; conditions: PAO1, 18 h; outline: as §2
[11] = tested on: Escherichia coli; assay: Antimicrobial activity against Escherichia coli AG100 after 18 hrs by rapid INT colorimetric assay in presence of efflux pump inhibitor phenylalanine arginine; conditions: AG100, 18 h
[12] = tested on: Klebsiella aerogenes; assay: Antimicrobial activity against Enterobacter aerogenes EA289 after 18 hrs by rapid INT colorimetric assay; conditions: EA289, 18 h; outline: as §1
[13] = tested on: Klebsiella aerogenes; assay: Antimicrobial activity against Enterobacter aerogenes EA298 after 18 hrs by rapid INT colorimetric assay in presence of efflux pump inhibitor phenylalanine arginine; conditions: EA298, 18 h
[14] = tested on: Klebsiella aerogenes; assay: Antimicrobial activity against Enterobacter aerogenes EA294 after 18 hrs by rapid INT colorimetric assay; conditions: EA294, 18 h; outline: as §2
[15] = tested on: Escherichia coli; assay: Antimicrobial activity against Escherichia coli AG100A after 18 hrs by rapid INT colorimetric assay; outline: as §2
[16] = tested on: Klebsiella aerogenes; assay: Antimicrobial activity against Enterobacter aerogenes EA289 after 18 hrs by rapid INT colorimetric assay in presence of efflux pump inhibitor phenylalanine arginine; conditions: EA289, 18 h
[17] = tested on: Escherichia coli; assay: Antimicrobial activity against Escherichia coli AG100A after 18 hrs by rapid INT colorimetric assay in presence of efflux pump inhibitor phenylalanine arginine
[18] = tested on: Klebsiella aerogenes; assay: Antimicrobial activity against Enterobacter aerogenes EA5 after 18 hrs by rapid INT colorimetric assay in presence of efflux pump inhibitor phenylalanine arginine; conditions: EA5, 18 h
[19] = tested on: Pseudomonas aeruginosa; assay: Antimicrobial activity against Pseudomonas aeruginosa PA124 after 18 hrs by rapid INT colorimetric assay in presence of efflux pump inhibitor phenylalanine arginine; conditions: PA124, 18 h
[20] = tested on: Enterobacter cloacae; assay: Antimicrobial activity against Enterobacter cloacae Ec1194 after 18 hrs by rapid INT colorimetric assay; conditions: Ec1194, 18 h; outline: as §1
[21] = tested on: Klebsiella aerogenes; assay: Antimicrobial activity against Enterobacter aerogenes EA3 after 18 hrs by rapid INT colorimetric assay; conditions: EA3, 18 h; outline: as §1
[22] = tested on: Klebsiella pneumoniae; assay: Antimicrobial activity against Klebsiella pneumoniae KP63 after 18 hrs by rapid INT colorimetric assay in presence of efflux pump inhibitor phenylalanine arginine; conditions: KP63, 18 h
[23] = tested on: Klebsiella pneumoniae; assay: Antimicrobial activity against Klebsiella pneumoniae KP55 after 18 hrs by rapid INT colorimetric assay; conditions: KP55, 18 h; outline: as §1
[24] = tested on: Klebsiella aerogenes; assay: Antimicrobial activity against Enterobacter aerogenes EA-CM64 after 18 hrs by rapid INT colorimetric assay; conditions: EA-CM64, 18 h; outline: as §2
[25] = tested on: Klebsiella aerogenes; assay: Antimicrobial activity against Enterobacter aerogenes EA27 after 18 hrs by rapid INT colorimetric assay; conditions: EA27, 18 h; outline: as §1
[26] = tested on: Pseudomonas aeruginosa; assay: Antimicrobial activity against Pseudomonas aeruginosa PAO1 after 18 hrs by rapid INT colorimetric assay in presence of efflux pump inhibitor phenylalanine arginine; conditions: PAO1, 18 h
[27] = tested on: Escherichia coli; assay: Antimicrobial activity against tetracycline-resistant Escherichia coli AG100A after 18 hrs by rapid INT colorimetric assay in presence of efflux pump inhibitor phenylalanine arginine
Outline: (§3)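 Broth microdilution MIC in Mueller-Hinton broth with PAßN at a final 20 μg/ml throughout. Twofold dilutions of sample from DMSO-MHB stock; inoculum 1.5 × 10^6 CFU/ml; 18 h at 37°C, final DMSO <2.5%. Growth read by INT (0.2 mg/ml, 30 min, 37°C). MIC taken as lowest concentration with no pink colour.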

[28] = tested on: Klebsiella aerogenes; assay: Antimicrobial activity against Enterobacter aerogenes EA298 after 18 hrs by rapid INT colorimetric assay; conditions: EA298, 18 h; outline: as §2
[29] = tested on: Escherichia coli; assay: Antimicrobial activity against tetracycline-resistant Escherichia coli AG100A after 18 hrs by rapid INT colorimetric assay; outline: as §2
[30] = tested on: Klebsiella aerogenes; assay: Antimicrobial activity against Enterobacter aerogenes EA3 after 18 hrs by rapid INT colorimetric assay in presence of efflux pump inhibitor phenylalanine arginine; conditions: EA3, 18 h
[31] = tested on: Escherichia coli; assay: Antimicrobial activity against Escherichia coli ATCC 8739 after 18 hrs by rapid INT colorimetric assay in presence of efflux pump inhibitor phenylalanine arginine; conditions: ATCC 8739, 18 h; outline: as §3
[32] = tested on: Escherichia coli; assay: Antimicrobial activity against Escherichia coli ATCC 10536 after 18 hrs by rapid INT colorimetric assay in presence of efflux pump inhibitor phenylalanine arginine beta-naphthylamide; conditions: ATCC 10536, 18 h; outline: as §3
[33] = tested on: Klebsiella pneumoniae; assay: Antimicrobial activity against Klebsiella pneumoniae ATCC 11296 after 18 hrs by rapid INT colorimetric assay; conditions: ATCC 11296, 18 h; outline: as §2
[34] = tested on: Escherichia coli; assay: Antimicrobial activity against tetracycline-resistant Escherichia coli AG102 after 18 hrs by rapid INT colorimetric assay in presence of efflux pump inhibitor phenylalanine arginine; conditions: AG102, 18 h; outline: as §3
[35] = tested on: Klebsiella aerogenes; assay: Antimicrobial activity against Enterobacter aerogenes ATCC 13048 after 18 hrs by rapid INT colorimetric assay; conditions: ATCC 13048, 18 h; outline: as §1
[36] = tested on: Enterobacter cloacae; assay: Antimicrobial activity against Enterobacter cloacae Ec1194 after 18 hrs by rapid INT colorimetric assay in presence of efflux pump inhibitor phenylalanine arginine; conditions: Ec1194, 18 h; outline: as §3
[37] = tested on: Klebsiella pneumoniae; assay: Antimicrobial activity against Klebsiella pneumoniae ATCC 11296 after 18 hrs by rapid INT colorimetric assay in presence of efflux pump inhibitor phenylalanine arginine; conditions: ATCC 11296, 18 h
[38] = tested on: Pseudomonas aeruginosa; assay: Antimicrobial activity against Pseudomonas aeruginosa PA124 after 18 hrs by rapid INT colorimetric assay; conditions: PA124, 18 h; outline: as §2
[39] = tested on: Enterobacter cloacae; assay: Antimicrobial activity against Enterobacter cloacae Ec07769 after 18 hrs by rapid INT colorimetric assay; conditions: Ec07769, 18 h; outline: as §1
[40] = tested on: Escherichia coli; assay: Antimicrobial activity against Escherichia coli ATCC 8739 after 18 hrs by rapid INT colorimetric assay; conditions: ATCC 8739, 18 h; outline: as §2
[41] = tested on: Escherichia coli; assay: Antimicrobial activity against tetracycline-resistant Escherichia coli AG102 after 18 hrs by rapid INT colorimetric assay; conditions: AG102, 18 h; outline: as §2
[42] = tested on: Enterobacter cloacae; assay: Antimicrobial activity against Enterobacter cloacae Ec07769 after 18 hrs by rapid INT colorimetric assay in presence of efflux pump inhibitor phenylalanine arginine; conditions: Ec07769, 18 h

O=C(N[C@H](CO)[C@H](O)c1ccc([N+](=O)[O-])cc1)C(Cl)Cl [CHLORAMPHENICOL]
MIC [1]: 4 µg/mL | MIC [2]: 16 µg/mL | MIC [3]: 1 µg/mL (≈ 3.09 µM) | MIC [4]: > 256 µg/mL | MIC [5]: 4 µg/mL (≈ 12.4 µM) | MIC [6]: 128 µg/mL | MIC [7]: > 256 µg/mL | MIC [8]: 8 µg/mL | MIC [9]: 1 µg/mL | MIC [10]: 128 µg/mL (≈ 396 µM) | MIC [11]: 0.25 µg/mL | MIC [12]: > 256 µg/mL | MIC [13]: 16 µg/mL | MIC [14]: 64 µg/mL (≈ 198 µM) | MIC [15]: 0.5 µg/mL (≈ 1.55 µM) | MIC [16]: 128 µg/mL | MIC [17]: 0.25 µg/mL | MIC [18]: 32 µg/mL | MIC [19]: 8 µg/mL | MIC [20]: 2 µg/mL (≈ 6.19 µM) | MIC [21]: > 256 µg/mL | MIC [22]: 128 µg/mL | MIC [23]: 32 µg/mL (≈ 99 µM) | MIC [24]: 256 µg/mL (≈ 792 µM) | MIC [25]: > 256 µg/mL | MIC [26]: 8 µg/mL | MIC [27]: 2 µg/mL | MIC [28]: 64 µg/mL (≈ 198 µM) | MIC [29]: 32 µg/mL (≈ 99 µM) | MIC [30]: 128 µg/mL | MIC [31]: 1 µg/mL | MIC [32]: 0.5 µg/mL | MIC [33]: 2 µg/mL (≈ 6.19 µM) | MIC [34]: 2 µg/mL | MIC [35]: 4 µg/mL (≈ 12.4 µM) | MIC [36]: 1 µg/mL | MIC [37]: 2 µg/mL | MIC [38]: 256 µg/mL (≈ 792 µM) | MIC [39]: > 256 µg/mL | MIC [40]: 4 µg/mL (≈ 12.4 µM) | MIC [41]: 32 µg/mL (≈ 99 µM) | MIC [42]: 256 µg/mL

CC(C)=CCc1c(O)ccc(C(=O)/C=C/c2ccc(O)cc2)c1O [ISOBAVACHALCONE]
MIC [1]: 4 µg/mL | MIC [2]: 0.5 µg/mL | MIC [3]: 128 µg/mL (≈ 395 µM) | MIC [4]: 16 µg/mL (≈ 49.3 µM) | MIC [5]: 64 µg/mL (≈ 197 µM) | MIC [6]: 8 µg/mL | MIC [7]: 64 µg/mL (≈ 197 µM) | MIC [8]: 256 µg/mL | MIC [9]: 16 µg/mL | MIC [10]: 64 µg/mL (≈ 197 µM) | MIC [11]: 0.5 µg/mL | MIC [12]: 256 µg/mL (≈ 789 µM) | MIC [13]: 0.5 µg/mL | MIC [14]: 32 µg/mL (≈ 98.7 µM) | MIC [15]: 16 µg/mL (≈ 49.3 µM) | MIC [16]: 16 µg/mL | MIC [17]: 0.25 µg/mL | MIC [18]: 16 µg/mL | MIC [19]: 4 µg/mL | MIC [20]: 64 µg/mL (≈ 197 µM) | MIC [21]: 128 µg/mL (≈ 395 µM) | MIC [22]: 0.5 µg/mL | MIC [23]: 32 µg/mL (≈ 98.7 µM) | MIC [24]: > 256 µg/mL | MIC [25]: 256 µg/mL (≈ 789 µM) | MIC [26]: 16 µg/mL | MIC [27]: 8 µg/mL | MIC [28]: 8 µg/mL (≈ 24.7 µM) | MIC [29]: 64 µg/mL (≈ 197 µM) | MIC [30]: 32 µg/mL | MIC [31]: 8 µg/mL | MIC [32]: 2 µg/mL | MIC [33]: 32 µg/mL (≈ 98.7 µM) | MIC [34]: 8 µg/mL | MIC [35]: 256 µg/mL (≈ 789 µM) | MIC [36]: 1 µg/mL | MIC [37]: 4 µg/mL | MIC [38]: 64 µg/mL (≈ 197 µM) | MIC [39]: 128 µg/mL (≈ 395 µM) | MIC [40]: 256 µg/mL (≈ 789 µM) | MIC [41]: 64 µg/mL (≈ 197 µM) | MIC [42]: 8 µg/mL
